Source: PubChem
Most compounds without a hit are left out; they make up all but 1.5% or so of the library.
HCV NS3 hel inh: inhibitors of Hepatitis C virus NS3 helicase | NS3 helicase DNA unwinding, Cy5 molecular beacon fluorescence | AID 1800 | inhibition, % at 10.9 µM | 290,000 compounds, 0.56% hits;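 active = inhibition above the mean of all tested compounds plus 3 SD, set per campaign, cut at about 35% in these data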;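 also: 0% = DMSO wells and 100% = thioflavine S control wells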
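Control set: DMSO versus 110 µM thioflavine S; Material: NS3 helicase fragment of HCV; Measured by: Cy5 fluorescence at 0 and 60 min, beacon hairpin quenching; Read-out basis: percent inhibition from t60/t0 fluorescence ratio; Times: reaction time 60 min, 25 °C; Repeats: single replicate; Compound dosing: single dose, 10.9 µM nominal final, DMSO 0.8% final.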
NSD2 HMT inh: inhibitors of human histone methyltransferase NSD2; NSD2 peptide methylation, AlphaScreen, 120 min; inhibition, % at 12.5 µM; 310,000 compounds, 0.54% hits; AID 743445
Target sequence (O96028 whole entry, looked up): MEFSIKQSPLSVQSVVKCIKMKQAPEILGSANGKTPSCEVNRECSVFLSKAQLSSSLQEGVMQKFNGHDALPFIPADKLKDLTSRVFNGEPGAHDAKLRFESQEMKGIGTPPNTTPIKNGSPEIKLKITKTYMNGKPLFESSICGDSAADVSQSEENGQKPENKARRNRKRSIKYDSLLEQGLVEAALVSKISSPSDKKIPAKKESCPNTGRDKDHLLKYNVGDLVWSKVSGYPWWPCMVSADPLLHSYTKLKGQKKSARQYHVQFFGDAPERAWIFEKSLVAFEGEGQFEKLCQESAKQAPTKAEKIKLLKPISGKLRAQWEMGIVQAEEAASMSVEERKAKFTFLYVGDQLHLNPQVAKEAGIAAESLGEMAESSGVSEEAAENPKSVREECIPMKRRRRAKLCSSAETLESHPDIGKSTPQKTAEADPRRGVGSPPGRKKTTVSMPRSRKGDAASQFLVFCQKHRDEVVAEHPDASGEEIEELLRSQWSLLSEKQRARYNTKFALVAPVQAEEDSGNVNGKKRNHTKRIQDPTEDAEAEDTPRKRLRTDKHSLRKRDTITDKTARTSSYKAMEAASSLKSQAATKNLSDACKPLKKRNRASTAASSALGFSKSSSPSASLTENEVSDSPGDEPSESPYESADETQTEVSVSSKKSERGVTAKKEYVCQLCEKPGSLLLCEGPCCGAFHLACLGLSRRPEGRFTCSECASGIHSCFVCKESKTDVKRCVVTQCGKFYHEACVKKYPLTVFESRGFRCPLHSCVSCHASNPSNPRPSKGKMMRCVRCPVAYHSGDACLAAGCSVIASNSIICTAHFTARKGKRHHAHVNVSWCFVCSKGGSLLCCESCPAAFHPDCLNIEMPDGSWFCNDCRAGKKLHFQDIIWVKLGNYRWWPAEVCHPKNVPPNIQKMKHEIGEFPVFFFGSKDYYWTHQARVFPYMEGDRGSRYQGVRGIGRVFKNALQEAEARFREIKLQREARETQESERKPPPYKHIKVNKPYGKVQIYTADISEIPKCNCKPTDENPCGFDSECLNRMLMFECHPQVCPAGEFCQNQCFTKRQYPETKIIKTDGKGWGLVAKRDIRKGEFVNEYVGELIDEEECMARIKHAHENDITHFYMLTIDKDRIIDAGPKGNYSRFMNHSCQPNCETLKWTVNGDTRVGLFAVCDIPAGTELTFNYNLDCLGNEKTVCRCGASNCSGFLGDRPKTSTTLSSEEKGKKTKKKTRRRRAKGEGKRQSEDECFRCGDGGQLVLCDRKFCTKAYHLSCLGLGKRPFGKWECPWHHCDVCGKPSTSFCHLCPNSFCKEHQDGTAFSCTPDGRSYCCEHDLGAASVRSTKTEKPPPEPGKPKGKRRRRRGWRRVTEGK
Casp6 inh: blocks human caspase-6 cleavage activity; P55212; purified caspase-6, Z-VEID-R110 cleavage fluorescence; inhibition, % at 12.5 µM; 350,000 compounds, 0.53% hits;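 active = mean inhibition across replicates at least about 35%, with every replicate also reaching that limit, limit read from the data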;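 also: 0% = median of neutral control wells and 100% = no fluorescence left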
DNMT1 inh: blocks human DNA methyltransferase DNMT1 | AID 588458 | 360,000 compounds, 0.83% hits | inhibition (reported as % activation of signal), % at 10 µM | DNMT1 molecular beacon, Hinp1I cleavage, fluorescence | P26358
NS3 helicase cf: HCV NS3 helicase inhibition, confirmation assay; shares compounds with HCV NS3 hel inh; 1,600 compounds, 31% hits; AID 1943; NS3 helicase DNA unwinding, Cy5 molecular beacon fluorescence; inhibition, % at 10.9 µM;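 active = inhibition above the mean of all tested compounds plus 3 SD, cutoff set per campaign, cut at about 36% in these data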
FID counter trip: counter-screen for HCV NS3 helicase inhibitors: DNA intercalator displacement | DNA fluorescent intercalator displacement, fluorescence | 1,600 compounds, 4% hits | shares compounds with HCV NS3 hel inh | inhibition, % at 7.9 µM | AID 1945; in the data active = inhibition above about 37%;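 also: 0% = vehicle and 100% = reference compound; higher means more displacement of ethidium bromide from the DNA hairpin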
FID counter DR: displaces fluorescent intercalator from DNA, HCV helicase counter-screen. IC50, µM. AID 2172. fluorescent intercalator displacement from DNA, fluorescence. 120 tested, under 10 active. shares compounds with HCV NS3 hel inh; call rule not given here
Starred values were filed as active, the others as inactive. Rule as the data show it, unless noted: active = inhibition above about 50%; inactive = the rest.

For O=S(=O)(c1cccs1)N1CN(Cc2ccc(F)cc2)c2nc3ccccc3nc21 the results were HCV NS3 hel inh 50.5*, NSD2 HMT inh 10.1, DNMT1 inh -6.0, NS3 helicase cf -19.9 and FID counter trip -1.6.
For Cn1cccc1CC(=O)NNC(=S)Nc1ccc(Cl)cc1 the results were HCV NS3 hel inh 36.4*, NSD2 HMT inh 1.7, DNMT1 inh -3.3, NS3 helicase cf -8.7 and FID counter trip 9.7.
For O=C(/C=C/c1ccco1)Nc1nc(-c2ccc(F)c(F)c2)cs1 the results were HCV NS3 hel inh 53.6*, NSD2 HMT inh -5.0, NS3 helicase cf -5.8 and FID counter trip 5.3.
For O=C(Cc1ccc(S(=O)(=O)N2CCCCC2)s1)Nc1ccc(F)c(F)c1 the results were HCV NS3 hel inh -5.2, NSD2 HMT inh -0.6, Casp6 inh 1.1 and DNMT1 inh -2.2.
Screening Cc1nnc(Cn2cnc3c2c(=O)n(C)c(=O)n3C)o1 returned HCV NS3 hel inh 39.4*, NSD2 HMT inh -2.5, Casp6 inh -3.2, DNMT1 inh 1.7, NS3 helicase cf -8.6 and FID counter trip 4.0.
Screening O=C1/C(=C\c2ccccn2)SC(=S)N1c1ccc(S(=O)(=O)Nc2nccs2)cc1 returned HCV NS3 hel inh 36.4*, NSD2 HMT inh 1.8, Casp6 inh -1.4, DNMT1 inh -4.7, NS3 helicase cf -17.1 and FID counter trip 25.1.
For Cc1cc(-n2c(C)cc(C(=O)CSc3ccc4c(c3)OCCO4)c2C)no1 the results were HCV NS3 hel inh 37.3*, NSD2 HMT inh 0.9, DNMT1 inh -6.6, NS3 helicase cf -0.4 and FID counter trip -22.6.
CCCc1nc2ccccc2c(=O)n1CCc1ccccc1 was read as HCV NS3 hel inh -7.1, NSD2 HMT inh 3.7, Casp6 inh -0.8 and DNMT1 inh 4.1.
For CC(=O)c1ccc(NC(=O)c2ccc3nc(-c4ccco4)c(-c4ccco4)nc3c2)cc1 the results were HCV NS3 hel inh 38.7*, DNMT1 inh 123.2*, NS3 helicase cf 77.9* and FID counter trip 33.7.
Screening CCC(c1c(C)n(C)n(-c2ccccc2)c1=O)c1c(C)n(C)n(-c2ccccc2)c1=O returned HCV NS3 hel inh 38.6*, NSD2 HMT inh -2.3, DNMT1 inh -1.4, NS3 helicase cf -13.4 and FID counter trip -2.5.
`C[C@@H]1CN([C@@H](C)CO)C(=O)c2cc(NC(=O)Nc3ccc(F)cc3)ccc2O[C@@H](C)CCCCO[C@H]1CN(C)Cc1ccccc1` gave Casp6 inh 0.0.
Screening COc1ccc(NC(=O)N(C)C[C@H]2OCCCC[C@H](C)Oc3ccc(NC(=O)Nc4ccc(F)cc4)cc3C(=O)N([C@@H](C)CO)C[C@@H]2C)cc1 returned Casp6 inh 0.9.
COc1ccc(CCNC(=O)/C=C/c2ccco2)cc1 was read as HCV NS3 hel inh 41.4*, NSD2 HMT inh -2.4, Casp6 inh -2.4, DNMT1 inh -8.5, NS3 helicase cf -21.9 and FID counter trip 5.9.
`COCC(=O)Nc1ccc2c(c1)C(=O)N(C)C[C@@H](OC)[C@@H](C)CN(C(=O)c1cnccn1)[C@@H](C)CO2` gave Casp6 inh 2.1.
CC(=O)c1ccccc1NC(=O)CN1C(=O)CS/C1=C\c1nc(-c2ccc(C)cc2)cs1 was read as HCV NS3 hel inh 36.7*, NSD2 HMT inh -2.5, Casp6 inh -1.6, DNMT1 inh -7.1, NS3 helicase cf -2.7 and FID counter trip -16.1.
For Cc1nn(Cc2ccc(Cl)c(Cl)c2)c(C)c1NC(=O)c1cc(-c2ccco2)on1 the results were HCV NS3 hel inh 39.9*, NSD2 HMT inh -2.7, DNMT1 inh -17.3, NS3 helicase cf -8.8 and FID counter trip -54.5.
`O=C(CSc1ccc(Br)c2cccc(Cl)c12)Nc1ccc(S(=O)(=O)Nc2nccs2)cc1` gave HCV NS3 hel inh 38.3*, NSD2 HMT inh 24.6, Casp6 inh 2.7, DNMT1 inh -3.0, NS3 helicase cf 38.0* and FID counter trip 8.0.
Screening CO[C@H]1CN(C)C(=O)c2cc(NC(=O)c3cnccn3)ccc2OC[C@H](C)N(C)C[C@@H]1C returned Casp6 inh 1.7.
`COc1ccc(S(=O)(=O)Nc2ccc3c(c2)C(=O)N([C@@H](C)CO)C[C@@H](C)[C@H](CN(C)S(=O)(=O)c2c(C)noc2C)OCCCC[C@H](C)O3)cc1` gave Casp6 inh -0.8.
For COc1ccc(C(=O)CC(=O)C(=O)Nc2ccc([N+](=O)[O-])cc2C)cc1 the results were HCV NS3 hel inh 36.6*, NSD2 HMT inh 4.6, Casp6 inh 7.7, DNMT1 inh -2.2, NS3 helicase cf -7.8 and FID counter trip -7.3.
`Cc1noc(C)c1S(=O)(=O)Nc1ccc2c(c1)C(=O)N([C@H](C)CO)C[C@@H](C)[C@H](CN(C)C(=O)c1ccccc1)OCCCC[C@@H](C)O2` gave Casp6 inh 0.3.
`COc1ccc(S(=O)(=O)N(C(=O)c2ccco2)c2cc3sc(=O)oc3c3ccccc23)cc1` gave HCV NS3 hel inh 20.0, NSD2 HMT inh 9.2, Casp6 inh 9.0 and DNMT1 inh -4.8.
Screening O=C(Cc1ccccn1)NCC[C@@H]1CC[C@@H](NS(=O)(=O)c2ccc(F)cc2)[C@H](CO)O1 returned Casp6 inh 0.4.
Screening Cc1ccc(-c2cnc3c(c2)C(=O)N([C@H](C)CO)C[C@@H](C)[C@@H](CN(C)CC2CCOCC2)O3)cc1 returned Casp6 inh -0.2.
For Cc1ccccc1-c1ccc([C@H]2[C@@H](CO)N3CCCCN(CC4CC4)C[C@H]23)cc1 the results were Casp6 inh 2.5.
Screening CCOC(=O)NC1(NC2CCCCC2)Oc2ccccc2O1 returned HCV NS3 hel inh 37.8*, NSD2 HMT inh 7.4, Casp6 inh 11.4, DNMT1 inh 3.5, NS3 helicase cf -13.6 and FID counter trip -4.3.
For O=C(O)c1cccc(NC(=S)N/N=C/c2ccccc2OCc2ccc(Br)cc2)c1 the results were HCV NS3 hel inh 41.7*, NSD2 HMT inh 8.3, DNMT1 inh -4.4, NS3 helicase cf 63.4* and FID counter trip 3.6.
`O=C(C[C@@H]1C=C[C@H](NC(=O)c2ccncc2)[C@H](CO)O1)Nc1ccc(-c2ccccc2)cc1` gave Casp6 inh -2.6.
`CCCOC(=O)C1[C@H]2C(=O)N(Cc3ccco3)C[C@]23C=C[C@H]1O3` (stereo partly drawn) gave HCV NS3 hel inh 40.3*, NSD2 HMT inh 1.1, DNMT1 inh -2.6, NS3 helicase cf -5.5 and FID counter trip -8.4.
O=C(O)COc1ccccc1C(Nc1cccnc1)c1cc(Cl)c2cccnc2c1O (stereo not drawn) was read as HCV NS3 hel inh 37.1*, DNMT1 inh 4.4, NS3 helicase cf 69.2* and FID counter trip 80.7*.
